ChEMBL document CHEMBL1255494, “In vivo comparison of the pharmacodynamic targets for echinocandin drugs against Candida species” (Antimicrob Agents Chemother, 2010)
Values after ≈ are worked out from the molar mass of the structure shown. *1 amine or outer side, *2 acyl side, *3 side chain or, on linkers, in order; H or OH if unused. Where a SMILES comes first, the peptide text is derived from it. Bridges are numbered along the chain shown (N, C = ends). [ ]: non-standard residue; d: D form. The star is where a group is joined. hTyr(3S-OH,4S-OH,3'-OSO3H) = N[C@H](C(=O)O)[C@H](O)[C@@H](O)c1ccc(O)c(OS(=O)(=O)O)c1; Orn(4R-OH,5R-OH) = O=C([C@H](C[C@@H](O)[C@@H](O)N[*:3])N[*:1])[*:2]; Pro(3S-OH,4S-Me) = C[C@H]1CN[C@H](C(=O)O)[C@H]1O; X1 = CCCCCOc1ccc(-c2cc(-c3ccc(C(=O)*)cc3)no2)cc1; Gln(3R-OH) = NC(=O)C[C@@H](O)[C@H](N)C(=O)O; Hyp = O=C(O)[C@@H]1C[C@@H](O)CN1

How the values were obtained:
[1] = AUC (0 to 24 hrs) in Candida albicans infected neutropenic ICR Swiss mouse at 5 mg/kg, ip; format: ADME, organism-based; parameters: time < 24 hr, dose 5 mg/kg, route intraperitoneal; conditions: plasma
Outline: (§1)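 Neutropenic female ICR Swiss mice (cyclophosphamide sc at 150 mg/kg on day −4, 100 mg/kg on day −1 and day +2) infected iv via tail vein with Candida; single ip doses of 5, 20 or 80 mg/kg. Serum drawn from 3 mice per time point at eight time points and assayed by microbiologic assay (C. albicans K1) or […]. Noncompartmental analysis; AUC by trapezoidal rule.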

[2] = Ratio of AUC (0 to 24 hrs) in Candida glabrata infected neutropenic ICR Swiss mouse to MIC for Candida glabrata at static dose after 24 hrs; format: functional
Outline: (§2)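 Neutropenic mice were infected iv and treated 2 h later. Four to six ip dose levels (0.078–160 mg/kg) were given every 24 h for 4 days, 3 mice per regimen. Kidney CFU were counted at 96 h. A sigmoid dose-effect model gave the static and 1-log-kill doses relative to burden at therapy start.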

[3] = Ratio of fAUC (0 to 24 hrs) in Candida albicans infected neutropenic ICR Swiss mouse to MIC for Candida albicans at static dose after 24 hrs; format: functional
[4] = Ratio of fAUC (0 to 24 hrs) in Candida glabrata infected neutropenic ICR Swiss mouse to MIC for Candida glabrata at static dose after 24 hrs; format: functional
[5] = Ratio of fAUC (0 to 24 hrs) in Candida parapsilosis infected neutropenic ICR Swiss mouse to MIC for Candida parapsilosis at static dose after 24 hrs; format: functional
[6] = Ratio of AUC (0 to 24 hrs) in Candida albicans infected neutropenic ICR Swiss mouse to MIC for Candida albicans at 1 log kill dose after 24 hrs; format: functional; outline: as §2
[7] = Ratio of AUC (0 to 24 hrs) in Candida glabrata infected neutropenic ICR Swiss mouse to MIC for Candida glabrata at 1 log kill dose after 24 hrs; format: functional; outline: as §2
[8] = Ratio of fAUC (0 to 24 hrs) in Candida albicans infected neutropenic ICR Swiss mouse to MIC for Candida albicans at 1 log kill dose after 24 hrs; format: functional
[9] = Ratio of fAUC (0 to 24 hrs) in Candida parapsilosis infected neutropenic ICR Swiss mouse to MIC for Candida parapsilosis at 1 log kill dose after 24 hrs; format: functional
Nakaseomyces glabratus [10] = assay: Fungistatic activity against Candida glabrata infected in neutropenic ICR Swiss mouse after 24 hrs; format: functional
Outline: (§3)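 Female ICR Swiss mice, neutropenic via cyclophosphamide s.c. (150 mg/kg day −4, 100 mg/kg day −1 and day +2), infected by tail-vein injection of clinical isolates 2 h before therapy. Intraperitoneal dosing every 24 h for 4 days, 4–6 dose levels from 0.078 to 160 mg/kg, 3 mice per regimen. Kidney CFU counted at 96 h. Sigmoid dose-effect fit gives static dose and 1 log kill dose relative to burden at start of therapy.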

Candida parapsilosis [11] = assay: Fungistatic activity against Candida parapsilosis infected in neutropenic ICR Swiss mouse after 24 hrs; format: functional; outline: as §3
Candida albicans [12] = assay: Antifungal activity against Candida albicans infected in ICR Swiss mouse assessed as log reduction in bacterial count […]; format: functional; outline: as §3
Candida albicans [13] = assay: Antifungal activity against Candida albicans infected in ICR Swiss mouse; format: functional; outline: as §3
Nakaseomyces glabratus [14] = assay: Antifungal activity against Candida glabrata infected in ICR Swiss mouse; format: functional; outline: as §3
Candida albicans [15] = assay: Antifungal activity against Candida albicans 98-210 after 24 hrs; format: functional; conditions: 98-210, 24 h
Outline: (§4)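 Broth microdilution per CLSI M27-A3 in RPMI 1640; inoculum 0.5 × 10³ to 2.5 × 10³ cells/ml, 35°C. […] Three separate occasions in duplicate, mean reported; C. krusei ATCC 6258 and C. parapsilosis ATCC 22019 as daily QC.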

Candida albicans [16] = assay: Antifungal activity against Candida albicans 580 after 24 hrs; format: functional; conditions: Candida albicans, 580, 24 h; outline: as §4
Candida albicans [17] = assay: Antifungal activity against Candida albicans 570 after 24 hrs; format: functional; conditions: Candida albicans, 570, 24 h
Outline: (§5)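 MICs by CLSI M27-A3 broth dilution in RPMI 1640, inoculum 0.5 × 10³ to 2.5 × 10³ cells/ml, 35°C. Read visually at 24 h as the lowest concentration giving ≥50% growth reduction versus control. Run on three occasions in duplicate and reported as the mean. C. krusei ATCC 6258 and C. parapsilosis ATCC 22019 served as QC strains.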

Nakaseomyces glabratus [18] = assay: Antifungal activity against Candida glabrata 5592 after 24 hrs; format: functional; conditions: Nakaseomyces glabratus, 5592, 24 h; outline: as §4
Nakaseomyces glabratus [19] = assay: Antifungal activity against Candida glabrata 513 after 24 hrs; format: functional; conditions: Nakaseomyces glabratus, 513, 24 h; outline: as §4
Nakaseomyces glabratus [20] = assay: Antifungal activity against Candida glabrata 33609 after 24 hrs; format: functional; conditions: Nakaseomyces glabratus, 33609, 24 h; outline: as §4
Nakaseomyces glabratus [21] = assay: Antifungal activity against Candida glabrata 32930 after 24 hrs; format: functional; conditions: Nakaseomyces glabratus, 32930, 24 h; outline: as §4
Nakaseomyces glabratus [22] = assay: Antifungal activity against Candida glabrata 37661 after 24 hrs; format: functional; conditions: Nakaseomyces glabratus, 37661, 24 h; outline: as §5
Candida parapsilosis [23] = assay: Antifungal activity against Candida parapsilosis 20450.096 after 24 hrs; format: functional; conditions: Lodderomyces parapsilosis, 20450.096, 24 h; outline: as §5
Candida parapsilosis [24] = assay: Antifungal activity against Candida parapsilosis 20477.078 after 24 hrs; format: functional; conditions: Lodderomyces parapsilosis, 20477.078, 24 h; outline: as §5
Candida parapsilosis [25] = assay: Antifungal activity against Candida parapsilosis 20385.079 after 24 hrs; format: functional; conditions: Lodderomyces parapsilosis, 20385.079, 24 h; outline: as §5
Candida parapsilosis [26] = assay: Antifungal activity against Candida parapsilosis 20423.072 after 24 hrs; format: functional; conditions: Lodderomyces parapsilosis, 20423.072, 24 h; outline: as §5
Candida parapsilosis [27] = assay: Antifungal activity against Candida parapsilosis 20423.078 after 24 hrs; format: functional; conditions: Lodderomyces parapsilosis, 20423.078, 24 h; outline: as §5
Candida parapsilosis [28] = assay: Antifungal activity against Candida parapsilosis 20562.03 after 24 hrs; format: functional; conditions: Lodderomyces parapsilosis, 20562.03, 24 h; outline: as §5
Candida parapsilosis [29] = assay: Antifungal activity against Candida parapsilosis 20553.009 after 24 hrs; format: functional; conditions: Lodderomyces parapsilosis, 20553.009, 24 h; outline: as §5
Candida parapsilosis [30] = assay: Antifungal activity against Candida parapsilosis 20489.085 after 24 hrs; format: functional; conditions: Lodderomyces parapsilosis, 20489.085, 24 h; outline: as §4
Candida parapsilosis [31] = assay: Antifungal activity against Candida parapsilosis 20511.092 after 24 hrs; format: functional; conditions: Lodderomyces parapsilosis, 20511.092, 24 h; outline: as §5
Candida parapsilosis [32] = assay: Antifungal activity against Candida parapsilosis 20557.012 after 24 hrs; format: functional; conditions: Lodderomyces parapsilosis, 20557.012, 24 h; outline: as §5
Candida orthopsilosis = assay: Antifungal activity against Candida orthopsilosis 20577.055 after 24 hrs; format: functional; conditions: Lodderomyces orthopsilosis, 20577.055, 24 h; outline: as §5
Candida parapsilosis [33] = assay: Antifungal activity against Candida parapsilosis 20519.069 after 24 hrs; format: functional; conditions: Lodderomyces parapsilosis, 20519.069, 24 h; outline: as §5
Candida parapsilosis [34] = assay: Antifungal activity against Candida parapsilosis 20435.057 after 24 hrs; format: functional; conditions: Lodderomyces parapsilosis, 20435.057, 24 h; outline: as §5
[35] = AUC (0 to 24 hrs) in Candida albicans infected neutropenic ICR Swiss mouse at 80 mg/kg, ip; format: ADME, organism-based; parameters: time < 24 hr, dose 80 mg/kg, route intraperitoneal; conditions: plasma; outline: as §1
[36] = AUC (0 to 24 hrs) in Candida albicans infected neutropenic ICR Swiss mouse at 20 mg/kg, ip; format: ADME, organism-based; parameters: time < 24 hr, dose 20 mg/kg, route intraperitoneal; conditions: plasma; outline: as §1

CCCCCOc1ccc(-c2cc(-c3ccc(C(=O)N[C@H]4C[C@@H](O)[C@@H](O)NC(=O)[C@@H]5[C@@H](O)[C@@H](C)CN5C(=O)[C@H]([C@H](O)CC(N)=O)NC(=O)[C@H]([C@H](O)[C@@H](O)c5ccc(O)c(OS(=O)(=O)O)c5)NC(=O)[C@@H]5C[C@@H](O)CN5C(=O)[C@H]([C@@H](C)O)NC4=O)cc3)no2)cc1 [MICAFUNGIN] (X1-[Orn(4R-OH,5R-OH)]T[Hyp][hTyr(3S-OH,4S-OH,3'-OSO3H)][Gln(3R-OH)][Pro(3S-OH,4S-Me)]; lactam 1-C)
AUC(0-t) at 24 h [1]: 138 µg·h/mL | Ratio [2]: 1542 | Ratio [3]: 12.7 | Ratio [4]: 3.9 | Ratio [5]: 4.95 | Ratio [6]: 10088 | Ratio [7]: 3778 | Ratio [8]: 25.2 | Ratio [9]: 7.73 | Activity (Nakaseomyces glabratus [10]): 2.47 mg/kg | Activity (Candida parapsilosis [11]): 32.3 mg/kg | Activity (Candida albicans [12]): 5.63 mg/kg | Emax (Candida albicans [13]): 7.2 log10 CFU/kidneys | ED50 (Candida albicans [13]; Candida albicans): 18.9 mg/kg | Emax (Nakaseomyces glabratus [14]): 5.4 log10 CFU/kidneys | ED50 (Nakaseomyces glabratus [14]; Nakaseomyces glabratus): 3 mg/kg | MIC (Candida albicans [15]): 0.016 µg/mL (≈ 0.0126 µM) | MIC (Candida albicans [16]): 8 ng/mL (≈ 0.0063 µM) | MIC (Candida albicans [17]): 0.02 µg/mL (≈ 0.0157 µM) | MIC (Nakaseomyces glabratus [18]): 0.016 µg/mL (≈ 0.0126 µM) | MIC (Nakaseomyces glabratus [19]): 0.016 µg/mL (≈ 0.0126 µM) | MIC (Nakaseomyces glabratus [20]): 0.016 µg/mL (≈ 0.0126 µM) | MIC (Nakaseomyces glabratus [21]): 8 ng/mL (≈ 0.0063 µM) | MIC (Nakaseomyces glabratus [22]): 0.25 µg/mL (≈ 0.197 µM) | MIC (Candida parapsilosis [23]): 0.25 µg/mL (≈ 0.197 µM) | MIC (Candida parapsilosis [24]): 0.5 µg/mL (≈ 0.394 µM) | MIC (Candida parapsilosis [25]): 0.5 µg/mL (≈ 0.394 µM) | MIC (Candida parapsilosis [26]): 0.25 µg/mL (≈ 0.197 µM) | MIC (Candida parapsilosis [27]): 0.5 µg/mL (≈ 0.394 µM) | MIC (Candida parapsilosis [28]): 0.5 µg/mL (≈ 0.394 µM) | MIC (Candida parapsilosis [29]): 1 µg/mL (≈ 0.787 µM) | MIC (Candida parapsilosis [30]): 0.12 µg/mL (≈ 0.0945 µM) | MIC (Candida parapsilosis [31]): 0.25 µg/mL (≈ 0.197 µM) | MIC (Candida parapsilosis [32]): 0.25 µg/mL (≈ 0.197 µM) | MIC (Candida orthopsilosis): 0.25 µg/mL (≈ 0.197 µM) | MIC (Candida parapsilosis [33]): 1 µg/mL (≈ 0.787 µM) | MIC (Candida parapsilosis [34]): 0.5 µg/mL (≈ 0.394 µM) | AUC(0-t) at 24 h [35]: 1400 µg·h/mL | AUC(0-t) at 24 h [36]: 520 µg·h/mL
